From ChEMBL document CHEMBL3227967, “Quantitative structure-activity relationships in 1-aryl-2-(alkylamino)ethanol antimalarials” (J Med Chem, 1979)

Legend:
[1] = Lipophilicity, log P of the compound in 0.1 N HCl solution; assay type: physicochemical; conditions: 0.1 N HCl solution; read-out: logP
Outline: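 Partition coefficients of the hydrochloride salts were measured from 0.1 N HCl solution unless a footnote says otherwise. Some entries were not measured. They were calculated by adding the Δlog P of the corresponding phenanthrene analogues to the measured log P of a reference hydrochloride.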

Plasmodium berghei = experiment: Antimalarial activity against Plasmodium berghei; assay type: functional

Row | Compound | logP [1] | log(1/C) (Plasmodium berghei)
1 | OC(CC1CCCCN1)c1cc(C(F)(F)F)nc2ccccc12 (stereo not given) | 0.93 | 
2 | CCCCN(CCCC)CC(O)c1cnc2c(C(F)(F)F)cccc2c1 (stereo not given) | 1.92 | 
3 | CCCCN(CCCC)CC(O)c1c(OC)c2ccccc2c2ccccc12 (stereo not given) | 2.55 | 
4 | CCCCCN(CCCCC)CC(O)c1cc(-c2ccccc2)nc(-c2ccccc2)c1 (stereo not given) | 5.18 | 
5 | CCCCN(CCCC)CC(O)c1ccc(Cl)c2c(C)ccnc12 (stereo not given) | 2.31 | 
6 | CCCCN(CCCC)CC(O)c1c(C)c(-c2ccc(C)cc2C)nc2c1ccc1ccccc12 (stereo not given) | 6 | 
7 | CCCCCCCN(CCCCCCC)CC(O)c1cccc2ccc3c4ccccc4cc(Br)c3c12 (stereo not given) | 7.69 | 
8 | OC(CN1C=CN(c2ccccc2)C=C1)c1cc(-c2ccc(F)cc2)nc2cc(F)ccc12 (stereo not given) | 4.26 | 
9 | CCCCCCN(CCCCCC)CC(O)c1cc(-c2ccccc2)nc2ccccc12 (stereo not given) | 4.51 | 
10 | CCCCN(CCCC)CC(O)c1cccc2cc(Cl)ccc12 (stereo not given) | 2.19 | 
11 | CCCCN(CCCC)CC(O)c1cc(Cl)cc2cccnc12 (stereo not given) | 1.75 | 
12 | CCCNCC(O)c1cc(-c2ccccc2)nc(-c2ccccc2)c1 (stereo not given) | 3.03 | 
13 | OC(CC1CC2CCC(CC2)C1)c1cc2ccccc2c2cc(Br)ccc12 (stereo not given) | 3.74 | 
14 | CCCCCCCN(CCCCCCC)CC(O)c1cc2ccccc2c2cccnc12 (stereo not given) | 4.03 | 
15 | CCCCCCN(CCCCCC)CC(O)c1cc2ccccc2c2ccccc12 (stereo not given) | 4.94 | 
16 | CCCCCCCN(CCCCCCC)CC(O)c1cc(-c2ccc(Br)cc2)nc(-c2ccc(Br)cc2)c1 (stereo not given) | 8.83 | 
17 | O=C(Nc1cccc(C(F)(F)F)c1)c1cc(C(O)CC2CCCCN2)c2cccc(C(F)(F)F)c2n1 (stereo not given) | 2.3 | 
18 | CCCCCCCN(CCCCCCC)CC(O)c1ccc(Cl)c2c(C)ccnc12 (stereo not given) | 5.25 | 
19 | N#CCCN(CC(O)c1cc2ccccc2c2ccccc12)C1CCCCC1 (stereo not given) | 2.27 | 
20 | CCCCCNCC(O)c1cc2ccccc2c2ccccc12 (stereo not given) | 2.8 | 
21 | CCCCN(CCCC)CC(O)c1ccc2cc(OC)c(Cl)cc2n1 (stereo not given) | 1.73 | 
22 | CCCCCCCN(CCCCCCC)CC(O)c1cc(-c2ccccc2)nc(-c2ccccc2)c1 (stereo not given) | 7.11 | 

Row | Compound | logP [1] | log(1/C) (Plasmodium berghei)
23 | CNCC(O)c1cc(-c2ccccc2)nc2ccccc12 (stereo not given) | 0.55 | 
24 | CCCCCNCC(O)c1cc(-c2ccccc2)nc(-c2ccccc2)c1 (stereo not given) | 3.97 | 
25 | CCN1C=CN(CC(O)c2cc(-c3ccc(F)cc3)nc3cc(F)ccc23)C=C1 (stereo not given) | 3.32 | 
26 | CCCCCCCN(CCCCCCC)CC(O)c1cc2ncccc2c2ccccc12 (stereo not given) | 4.03 | 
27 | CCCCN(CCCC)CC(O)c1cc(-c2ccc(Cl)cc2)c2cc(Cl)cc(Cl)c2n1 (stereo not given) | 5.13 | 
28 | OC(c1cc(-c2ccccc2)nc2ccccc12)C1CCCCN1 (stereo not given) | 1.58 | 
29 | CCN(CC)CC(O)c1ccc(Cl)c2ccccc12 (stereo not given) | 0.56 | 
30 | CCCCN(CCCC)CC(O)c1c(Cl)cc(Cl)c2ncccc12 (stereo not given) | 2.46 | 
31 | O=C(O)CCNCC(O)c1cc2ccccc2c2ccccc12 (stereo not given) | 0.6 | 
32 | CCCNCC(O)c1cc2ccccc2c2ccccc12 (stereo not given) | 1.86 | 
33 | NCC(O)c1cc2ccc(C(F)(F)F)cc2c2cc(C(F)(F)F)ccc12 (stereo not given) | 2.19 | 
34 | CCCCN(CCCC)CC(O)c1cnc2cc(Cl)ccc2c1Cl (stereo not given) | 2.46 | 
35 | CCCCCCN(CCCCCC)CC(O)c1cc(OC)c2cc(Cl)cc(Cl)c2n1 (stereo not given) | 4.38 | 
36 | OC(CN1C=CN(c2ccccc2)C=C1)c1cc(-c2ccc(Cl)cc2)nc2cc(Cl)ccc12 (stereo not given) | 5.4 | 
37 | COc1ccc2nccc(C(O)CC3CCC(/C=C/Br)CN3)c2c1 (stereo not given) | 1.71 | 
38 | CCCCN(CCCC)CC(O)c1ccc2cc(Cl)cc(Cl)c2n1 (stereo not given) | 2.46 | 
39 | CCCCCCCCCCN(CCCCCCCCCC)CC(O)c1ccc(Cl)c2ccccc12 (stereo not given) | 8.13 | 
40 | CCCCCCCN(CCCCCCC)CC(O)c1cc2ccccc2c2cnccc12 (stereo not given) | 4.03 | 
41 | CCCN(CCC)CC(O)c1cc(-c2ccccc2)nc(-c2ccccc2)c1 (stereo not given) | 3.29 | 
42 | OC(CC1CCNCC1)c1cc2ccc(C(F)(F)F)cc2c2cc(C(F)(F)F)ccc12 (stereo not given) | 3.34 | 
43 | CCCCN(CCCC)CC(O)c1cnc2c(Cl)cc(Cl)cc2c1 (stereo not given) | 2.46 | 
44 | CCCCCCCN(CCCCCCC)CC(O)c1cc2ccccc2c2ccccc12 (stereo not given) | 5.94 | 

Row | Compound | logP [1] | log(1/C) (Plasmodium berghei)
45 | CCCCN(CCCC)CC(O)c1cc(Cl)cc2c(C)ccnc12 (stereo not given) | 2.31 | 
46 | CCCCCCCN(CCCCCCC)CC(O)c1cc(-c2ccccc2)nc2ccccc12 (stereo not given) | 5.51 | 
47 | CCCCNCC(O)c1cc(-c2ccccc2)nc2ccccc12 (stereo not given) | 1.87 | 
48 | Cc1cc(C(O)CN2CCCCCC2)cc2ccc(-c3ccccc3)nc12 (stereo not given) | 3.47 | 
49 | CCCCCNCC(O)c1cc(-c2ccccc2)nc2ccccc12 (stereo not given) | 2.37 | 
50 | CCCCN(CCCC)CC(O)c1cnc2c(C)cc(C)cc2c1Cl (stereo not given) | 2.87 | 
51 | OC(CC1CCCCN1)c1cc(C2CCCCC2)nc2ccccc12 (stereo not given) | 2.56 | 
52 | CCC1C[N+]2(CC(O)c3ccnc4ccc(OC)cc34)CCC1CC2 (stereo not given) | 2.31 | 
53 | OC(CC1CCCCN1)C1CC=Nc2c1cccc2C(F)(F)F (stereo not given) | 1.12 | 
54 | O=C(O)c1ccc2cc(C(O)CC3CCCCN3)c3ccc(C(F)(F)F)cc3c2c1 (stereo not given) | 2.14 | 
55 | CC(C)(C)CC(C)(C)NCC(O)c1c2ccccc2cc2ccccc12 (stereo not given) | 3.46 | 
56 | CCN(CC)CC(O)c1cc(Cl)cc2c(C)ccnc12 (stereo not given) | 5.25 | 
57 | CC(C)c1cc(C(O)CC2CCCCN2)c2ccccc2n1 (stereo not given) | 1.58 | 
58 | CCCCCCCN(CCCCCCC)CC(O)c1cc2ccc(Br)cc2c2cccnc12 (stereo not given) | 4.89 | 
59 | Cc1cc(-c2ccccc2)nc2c(C)cc(C(O)CN3CCCCCC3)cc12 (stereo not given) | 4.03 | 
60 | CN(C)CC(O)c1cc(-c2ccccc2)nc(-c2ccccc2)c1 (stereo not given) | 2.25 | 
61 | OC(CC1CCCCN1)c1ccnc2ccccc12 (stereo not given) | 0.05 | 
62 | OC(CC1CC2CCN1CC2)c1cc2ccccc2c2cc(Br)ccc12 (stereo not given) | 2.98 | 
63 | CCCN(CCC)CC(O)c1cc(-c2ccccc2)nc2ccccc12 (stereo not given) | 1.69 | 
64 | Cc1cc(C)c2ncc(C(O)CC3CCCCN3)cc2c1 (stereo not given) | 1.17 | 
65 | CCCCN(CCCC)CC(O)c1cc(-c2ccc(Cl)cc2)c2cc(-c3ccccc3)ccc2n1 (stereo not given) | 5.67 | 
66 | CCCCN(CCCC)CC(O)c1cc(-c2ccccc2)nc(-c2ccccc2)c1 (stereo not given) | 4.17 | 

Row | Compound | logP [1] | log(1/C) (Plasmodium berghei)
67 | OC(CN1CCCCCC1)c1ccc2c(Cl)cc(-c3ccccc3)nc2c1 (stereo not given) | 3.62 | 
68 | Cc1ccc(Oc2cc(C(O)CC3CCCCN3)c3ccccc3n2)cc1 (stereo not given) | 2.69 | 
69 | CCCN(CCC)CC(O)c1cc2ccccc2c2ccccc12 (stereo not given) | 2.12 | 
70 | CCC1C[N+]2(c3ccnc4ccc(OC(C)CO)cc34)CCC1CC2 (stereo not given) | 2.31 | 
71 | CCNCC(O)c1cc(-c2ccccc2)nc(-c2ccccc2)c1 (stereo not given) | 2.59 | 
72 | CCN(CC)CC(O)c1cc(Cl)cc2cccnc12 (stereo not given) | 0.12 | 
73 | CCCCNCC(O)c1cc2ccccc2c2ccccc12 (stereo not given) | 2.3 | 
74 | OC(CNC12CC3CC(CC(C3)C1)C2)c1cc(-c2ccc(F)cc2)nc2cc(F)ccc12 (stereo not given) | 3.84 | 
75 | OCCN(CC(O)c1cc2ccccc2c2ccccc12)C1CCCCC1 (stereo not given) | 2 | 
76 | CCCCN(CCCC)CC(O)c1cc(-c2ccc(Cl)cc2)c2cc(OC)c(Cl)cc2n1 (stereo not given) | 4.4 | 
77 | OC(CN1C=COC=C1)c1cc(-c2ccc(Cl)cc2)nc2cc(Cl)ccc12 (stereo not given) | 1.14 | 
78 | CCCCN(CCCC)CC(O)c1cc(-c2cccc(O)c2)nc2c(Cl)cc(Cl)cc12 (stereo not given) | 3.75 | 
79 | CCCCCCCCN(CCCCCCCC)CC(O)c1cc(-c2ccc(Cl)c(Cl)c2)nc2ccc(OC)cc12 (stereo not given) | 8.34 | 
80 | CCN(CC)CC(O)c1cc(-c2ccccc2)nc2ccccc12 (stereo not given) | 0.94 | 
81 | CCCCN(CCCC)CC(O)c1cc(OC)c2cc(OC)c(Cl)cc2n1 (stereo not given) | 1.71 | 
82 | CCCCCCN(CCCCCC)CC(O)c1cc(-c2ccccc2)nc(-c2ccccc2)c1 (stereo not given) | 6.11 | 
83 | CNCC(O)c1cc2ccccc2c2ccccc12 (stereo not given) | 0.98 | 
84 | CCCCCN(CCCCC)CC(O)c1cc(-c2ccccc2)nc2ccccc12 (stereo not given) | 3.58 | 
85 | CCN(CC)CC(O)c1cc(-c2ccccc2)nc(-c2ccccc2)c1 (stereo not given) | 2.54 | 
86 | CCCCCCCN(CCCCCCC)CC(O)c1cc2c(Cl)cc(Cl)cc2c2ccc(C)nc12 (stereo not given) | 6.01 | 
87 | CCCNCC(O)c1cc(-c2ccccc2)nc2ccccc12 (stereo not given) | 1.43 | 
88 | C=C[C@H]1CN2CC[C@H]1C[C@H]2[C@H](O)c1ccnc2ccc(OC)cc12.O=C(O)CCC(=O)O |  | 2.28

Row | Compound | logP [1] | log(1/C) (Plasmodium berghei)
89 | CCCCN(CCCC)CC(O)c1ccnc2c1cnc1cc(Cl)ccc12 (stereo not given) |  | 2.11
90 | CCCCCCN(CCCCCC)CC(O)c1cc(-c2ccccc2)nc2c(Cl)cc(Cl)cc12 (stereo not given) |  | 3.35
91 | CCCCCCCN(CCCCCCC)CC(O)c1cc2cccnc2c2ccccc12 (stereo not given) |  | 2.9
92 | Cc1ccc(-c2cc(C(O)CC3CCCCN3)c3ccccc3n2)cc1 (stereo not given) |  | 2.38
93 | Cc1c(Cl)ccc2c(C(O)CN(CCC(C)C)CCC(C)C)cc(-c3ccc(Cl)cc3)nc12 (stereo not given) |  | 3.09
94 | CCCCN(CCCC)CC(O)c1c(C)c(-c2ccc(C)cc2C)nc2c1cc(Cl)c1ccccc12 (stereo not given) |  | 3.05
95 | CCCN(CCC)CC(O)c1cc2cc(C(F)(F)F)cc(C(F)(F)F)c2c2ccccc12 (stereo not given) |  | 4.31
96 | CCCCN(CCCC)CC(O)c1cc2ccc(I)cc2c2cc(C(F)(F)F)ccc12 (stereo not given) |  | 3.72
97 | FC(F)(F)c1cc(C2CCCCN2)c2ccc3ccccc3c2n1.OC(CC1CCCCN1)c1cc(C(F)(F)F)nc2c1ccc1ccccc12 (stereo not given) |  | 3.44
98 | CCCCN(CCCC)CC(O)c1cccc2c1ccc1ccccc12 (stereo not given) |  | 2.06
99 | OC(CC1CCCCN1)c1cc2c(Cl)cc(Cl)cc2c2cc(Br)ccc12 (stereo not given) |  | 3.81
100 | CCCCN(CCCC)CC(O)c1c2ccccc2c(Cl)c2ccccc12 (stereo not given) |  | 3.51
101 | OC(C[N+]12CCC(CC1)CC2)c1cc(-c2ccc(Cl)cc2)nc(-c2ccc(Cl)cc2)c1 (stereo not given) |  | 3.21
102 | CCCC(C)NCC(O)c1cc(-c2ccc(C(F)(F)F)cc2)nc(-c2ccc(C(F)(F)F)cc2)c1 (stereo not given) |  | 4.44
103 | CCCCN(CCCC)CC(O)c1cc(-c2ccc(I)cc2)nc2ccc(I)cc12 (stereo not given) |  | 4.22
104 | OC(CC1CCCCN1)c1cc2cc(Cl)c(Cl)cc2c2cc(Br)ccc12 (stereo not given) |  | 3.91
105 | CCCCN(CCCC)CC(O)c1cc2ccc(C(F)(F)F)cc2c2cc(C(F)(F)F)ccc12 (stereo not given) |  | 4.1
106 | CCCCN(CCCC)CC(O)c1c(C)cnc2c1cc(Cl)c1ccccc12 (stereo not given) |  | 2.38
107 | CCCCN(CCCC)CC(O)c1cc(/C=C/c2ccc(Cl)cc2)cc(C(F)(F)F)c1 (stereo not given) |  | 4.37
108 | CCCCCN(CCCCC)CC(O)c1cccc2c1cc(Cl)c1ccccc12 (stereo not given) |  | 2.14
109 | OC(CC1CCCCN1)c1cc(-c2ccccc2)nc2c1ccc1ccccc12 (stereo not given) |  | 3.05
110 | CCCCN(CCCC)CC(O)c1cc(-c2ccc(I)cc2)nc2c(Cl)cc(Cl)cc12 (stereo not given) |  | 4.5
